Screens from PubChem BioAssay.
Only some compounds are listed: those with a hit (about 2.4% of all), similar ones and a draw of the others.
ERAP1 inh = human ERAP1 aminopeptidase inhibitors, primary screen, biochemical, single point, plate reader; recombinant ERAP1, Leu-AMC fluorescence, 60 min; actives 0.15% (n = 340,000); AID 652197, 2013; inhibition, % at 10.7 µM;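 active = mean replicate inhibition of at least 30%, or all replicates individually reaching that 30% level; inactive = mean below 30% and not every replicate reaching it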
CASP6 VEID inh = human caspase-6 inhibitors, primary screen, biochemical, VEID-R110 fluorescence, single point, set 2; P55212; purified caspase-6, Z-VEID-R110 cleavage fluorescence; inhibition, % at 12.5 µM; actives 0.53% (n = 350,000);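 active = mean inhibition across replicates at least about 35%, with every replicate also reaching that limit, limit read from the data; inconclusive = only one of the two criteria met; inactive = neither criterion met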
Target sequence (P55212 24-179 limits assumed): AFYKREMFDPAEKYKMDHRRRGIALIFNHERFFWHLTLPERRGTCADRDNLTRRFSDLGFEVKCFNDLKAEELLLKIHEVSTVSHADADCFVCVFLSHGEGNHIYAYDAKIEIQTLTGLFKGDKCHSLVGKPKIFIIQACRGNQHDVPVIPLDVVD
Target sequence (P55212 194-293 limits assumed): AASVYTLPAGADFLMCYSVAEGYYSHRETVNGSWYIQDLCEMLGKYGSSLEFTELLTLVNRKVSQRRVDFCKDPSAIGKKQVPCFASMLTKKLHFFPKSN
ARNT TACC3 PPI = disruptors of ARNT/TACC3 protein interaction, primary screen, biochemical, AlphaScreen, single concentration | Transforming acidic coiled-coil-containing protein 3 (Homo sapiens), Q9Y6A5 | AlphaScreen His-ARNT PAS-B/GST-TACC3 binding, luminescence; TACC3 fragment carries E629A point mutation | inhibition, % at 9.99 µM | actives 0.66% (n = 390,000);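 active = mean inhibition of replicates at least 50% and at least half of replicates each reaching 50%; inconclusive = half or more replicates reach 50% but mean below 50%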
S100A4 inh HTS = inhibitors of S100A4-myosin IIA peptide binding, primary screen, biochemical, fluorescence polarization, TAMRA-MyoIIA peptide | Protein S100-A4 (Homo sapiens), P26447 | inhibition, % at 10.7 µM | actives 0.14% (n = 360,000);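 active = mean inhibition of at least 70% across replicates, with every replicate also reaching that level; inconclusive = mean inhibition reaches 70% but some replicates fall short; inactive = mean inhibition below 70%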
Target sequence (P26447 whole entry, looked up): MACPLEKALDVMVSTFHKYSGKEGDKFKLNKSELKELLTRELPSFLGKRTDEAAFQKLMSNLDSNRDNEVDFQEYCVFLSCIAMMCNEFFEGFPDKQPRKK
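System – human S100A4 monomer protein, biochemical binding assay · Buffer or medium – Calcium-containing HEPES buffer, pH 7.2 · Timing – 5 min between mix addition and reading · Also added – TAMRA-labelled myosin IIA heavy-chain peptide probe, 5 nM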
PGC1a acetyl inh = inhibitors of PGC1a acetylation signal, primary screen, cell-based, U2OS, AlphaScreen, inhibitor mode | AlphaScreen anti-acetyl-lysine; with virally co-expressed GCN5 acetyltransferase | actives 0.17% (n = 350,000) | inhibition, % at 15.6 µM;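 active = every replicate shows inhibition of at least 40%; inconclusive = mean inhibition at least 40% but some replicate below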
rRNA inh HTS = reduced GFP signal of wild-type E. coli, primary screen, bacterial rRNA inhibitor project, GFP/RFP fluorescence, OD600, single point | E. coli WT GFP vs humanized-ribosome RFP mutants, 24 h; stronger effect = lower value; DMSO median 0, no signal -100 | GFP signal change (wild-type ribosome), % (test concentration not listed) | actives 1.6% (n = 350,000) | AID 720706, 2013;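 active = significant combined selectivity score with lowered wild-type GFP, culture density cut under 30%, mutant RFP and density less affected; inactive = any of these conditions unmet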
AID977621 = growth inhibition of wild-type GFP E. coli, dose response, H69 mutant RFP, cherry-pick | shares compounds with rRNA inh HTS | E. coli wild-type GFP strain growth, fluorescence, 24 h | activity change, negative = inhibition at 50 µM | 1,900 tested, under 10 active | AID 977621, 2014;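 active = Wild-type ribosome reporter drop at least double the humanized mutant ribosome reporter drop, growth loss under a set limit; inconclusive = no clear call, values can overlap the other calls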;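 note: wild-type GFP and H69 mutant RFP strains grown together 50/50 in each well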
AID977628 = E. coli growth inhibition, wild-type GFP versus h24 humanized RFP strain, dose response, h24 mutant RFP vs wild-type GFP, cherry-pick; shares compounds with rRNA inh HTS; E. coli WT GFP strain growth, fluorescence, 24 h; activity change, negative = inhibition at 50 µM; 1,900 tested, under 10 active; AID 977628, 2014;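 active = compound lowering the normal-ribosome reporter at least twice as much as the humanized-ribosome reporter, growth loss under a set limit; inconclusive = no clear call, values can overlap the other calls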;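 note: wild-type GFP and h24 humanized RFP strains co-cultured 1 to 1 per well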
Numbers stand for hits.

What do the screens show for `O=C(NCc1ccc2c(c1)OCO2)C1CCC(=O)N1C1CCCCC1` (stereo not drawn)?
CASP6 VEID inh: inactive; ARNT TACC3 PPI: inactive; S100A4 inh HTS: inactive; PGC1a acetyl inh: inactive; rRNA inh HTS: -23.4; AID977621: inactive; AID977628: inconclusive

What do the screens show for `NC(=O)C1CCN(c2cc(N3CCOCC3)ccc2[N+](=O)[O-])CC1`?
ERAP1 inh: inactive; CASP6 VEID inh: inactive; ARNT TACC3 PPI: inactive; S100A4 inh HTS: inactive; rRNA inh HTS: inactive

What do the screens show for `C[C@H](CO)N1C[C@H](C)[C@H](CN(C)C(=O)Nc2ccc(F)cc2)Oc2c(NC(=O)Nc3ccccc3)cccc2C1=O`?
ERAP1 inh: inactive; CASP6 VEID inh: inactive; ARNT TACC3 PPI: inactive; S100A4 inh HTS: inactive; PGC1a acetyl inh: inactive; rRNA inh HTS: -23; AID977621: inactive; AID977628: inconclusive

What do the screens show for `Cc1nn(-c2cccc(Cl)c2)nc1C(=O)O`?
ERAP1 inh: inactive; CASP6 VEID inh: inactive; ARNT TACC3 PPI: inactive; S100A4 inh HTS: inactive; rRNA inh HTS: -16.4; AID977621: inactive

What do the screens show for `COc1cc(NC(=O)c2ccc(Cl)cc2)c(OC)cc1NC(=O)CN1CCCCC1`?
ERAP1 inh: inactive; CASP6 VEID inh: inactive; S100A4 inh HTS: inactive; PGC1a acetyl inh: inactive; rRNA inh HTS: -26; AID977621: inactive; AID977628: inactive

What do the screens show for `CCCC(=O)NC(c1ccccc1OC)c1ccc2cccnc2c1O` (stereo not drawn)?
ARNT TACC3 PPI: inactive; PGC1a acetyl inh: inactive

What do the screens show for `COc1cccc(NC(=O)N(C)C[C@H]2Oc3ncc(C#Cc4cccnc4)cc3C(=O)N([C@H](C)CO)C[C@H]2C)c1`?
ERAP1 inh: inactive; CASP6 VEID inh: inactive; ARNT TACC3 PPI: inactive; S100A4 inh HTS: inactive; PGC1a acetyl inh: inactive; rRNA inh HTS: -39; AID977621: inactive; AID977628: inactive

Results for CC(C)NC(=O)Nc1ccc2c(c1)C(=O)N([C@@H](C)CO)C[C@H](C)[C@@H](CN(C)S(=O)(=O)c1ccccc1)OCCCC[C@H](C)O2 ?
ERAP1 inh: inactive; CASP6 VEID inh: inactive; ARNT TACC3 PPI: inactive; S100A4 inh HTS: inactive; PGC1a acetyl inh: inactive; rRNA inh HTS: inactive

How did CCN(CC)CC(=O)Nc1ccc(-c2ccc(NC(=O)CN(CC)CC)c(OC)c2)cc1OC do in these assays?
ERAP1 inh: inactive; CASP6 VEID inh: inactive; ARNT TACC3 PPI: inactive; S100A4 inh HTS: inactive; PGC1a acetyl inh: inactive; rRNA inh HTS: -23.0; AID977621: inactive

What do the screens show for `CN1C(=O)c2cc(NC(=O)Cc3cccs3)ccc2OC[C@@H]2O[C@H](CC(=O)N[C@@H]3CCN(Cc4ccccc4)C3)CC[C@H]21`?
ERAP1 inh: inactive; CASP6 VEID inh: inactive; ARNT TACC3 PPI: inactive; S100A4 inh HTS: inactive; rRNA inh HTS: inactive

What do the screens show for `COc1cc(OC)cc(C(=O)N[C@H](C(=O)OCC(=O)Nc2ccc(F)c(F)c2F)C(C)C)c1`?
ERAP1 inh: inactive; CASP6 VEID inh: inactive; ARNT TACC3 PPI: inactive; S100A4 inh HTS: inactive; PGC1a acetyl inh: inactive; rRNA inh HTS: -20; AID977621: inconclusive

How did C[C@H](O)C#Cc1cnc2c(c1)C(=O)N([C@H](C)CO)C[C@H](C)[C@@H](CN(C)Cc1ccc(-c3ccccc3)cc1)O2 do in these assays?
ERAP1 inh: inactive; CASP6 VEID inh: inactive; ARNT TACC3 PPI: inactive; S100A4 inh HTS: inactive; PGC1a acetyl inh: inactive; rRNA inh HTS: inactive

What do the screens show for `Cc1cc(Cl)ccc1OCCCC(=O)OCC(N)=O`?
ERAP1 inh: inactive; CASP6 VEID inh: inactive; ARNT TACC3 PPI: inactive; S100A4 inh HTS: inactive; PGC1a acetyl inh: inactive; rRNA inh HTS: -18.1; AID977621: inactive; AID977628: inconclusive

What do the screens show for `CCCN(C)C[C@H]1Oc2ncc(Br)cc2C(=O)N([C@H](C)CO)C[C@H]1C`?
ERAP1 inh: inactive; CASP6 VEID inh: inactive; ARNT TACC3 PPI: inactive; S100A4 inh HTS: inactive; PGC1a acetyl inh: inactive; rRNA inh HTS: inactive

What do the screens show for `CC(=O)NS(=O)(=O)c1ccc(NC(=O)c2ccc(Cl)cc2[N+](=O)[O-])cc1`?
ERAP1 inh: inactive; CASP6 VEID inh: inactive; ARNT TACC3 PPI: inactive; S100A4 inh HTS: inactive; PGC1a acetyl inh: inactive; rRNA inh HTS: inactive

What do the screens show for `CCCCCCC(=O)O`?
ERAP1 inh: inactive; CASP6 VEID inh: inactive; ARNT TACC3 PPI: inactive; S100A4 inh HTS: inactive; PGC1a acetyl inh: inactive; rRNA inh HTS: inactive

What do the screens show for `COc1ccc(C(=O)Nc2cccc3ccccc23)cc1`?
ERAP1 inh: inactive; CASP6 VEID inh: inactive; ARNT TACC3 PPI: inactive; S100A4 inh HTS: inactive; rRNA inh HTS: -18.7; AID977621: inactive; AID977628: inactive

What do the screens show for `O=C(N[C@@H]1CC[C@H](CCNS(=O)(=O)c2ccc(F)cc2)O[C@@H]1CO)C1CCC1`?
ERAP1 inh: inactive; CASP6 VEID inh: inactive; ARNT TACC3 PPI: inactive; S100A4 inh HTS: inactive; PGC1a acetyl inh: inactive; rRNA inh HTS: inactive

What do the screens show for `CCN(CC)C(=O)c1ccc(COc2ccccc2Cl)o1`?
ERAP1 inh: inactive; CASP6 VEID inh: inactive; ARNT TACC3 PPI: inactive; S100A4 inh HTS: inactive; rRNA inh HTS: -20; AID977621: inactive; AID977628: inactive

What do the screens show for `O=C(NCC[C@H]1CC[C@H](NS(=O)(=O)c2ccccc2F)[C@H](CO)O1)c1ccc(F)cc1`?
ERAP1 inh: inactive; CASP6 VEID inh: inactive; ARNT TACC3 PPI: inactive; S100A4 inh HTS: inactive; PGC1a acetyl inh: inactive; rRNA inh HTS: inactive

Results for COc1ccc(C(=O)Cn2c(C)nc([N+](=O)[O-])c2Br)cc1 ?
CASP6 VEID inh: inactive; ARNT TACC3 PPI: inactive; S100A4 inh HTS: inactive; rRNA inh HTS: -35.4; AID977628: inactive

Results for CC(NC(=O)c1ccncc1)c1ccc(Cl)cc1Cl (stereo not drawn) ?
ERAP1 inh: inactive; CASP6 VEID inh: inactive; ARNT TACC3 PPI: inactive; S100A4 inh HTS: inactive; PGC1a acetyl inh: inactive; rRNA inh HTS: -33.2; AID977621: inactive; AID977628: inactive
